Test results taken from the M2OR odorant receptor database.

Assays:
Settings in all cases: stereoisomer not certain
[1] = target: OR6C76 (Homo sapiens) (UniProt A6NM76)
Procedure, shortened: (§1)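 Whether a receptor–molecule pair is responsive (active) rests on the original authors' judgment that its measured signal was statistically different from baseline. Pairs without that judgment are non-responsive (inactive). Sources used varied assay methods, commonly transient luciferase assays in mammalian cell lines.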

[2] = target: OR6F1 (Homo sapiens) (UniProt Q8NGZ6)
Procedure, shortened: as §1

[3] = target: OR6J1 (Homo sapiens) (UniProt Q8NGC5)
Procedure, shortened: as §1
Target sequence in this assay (Q8NGC5 whole entry S250P): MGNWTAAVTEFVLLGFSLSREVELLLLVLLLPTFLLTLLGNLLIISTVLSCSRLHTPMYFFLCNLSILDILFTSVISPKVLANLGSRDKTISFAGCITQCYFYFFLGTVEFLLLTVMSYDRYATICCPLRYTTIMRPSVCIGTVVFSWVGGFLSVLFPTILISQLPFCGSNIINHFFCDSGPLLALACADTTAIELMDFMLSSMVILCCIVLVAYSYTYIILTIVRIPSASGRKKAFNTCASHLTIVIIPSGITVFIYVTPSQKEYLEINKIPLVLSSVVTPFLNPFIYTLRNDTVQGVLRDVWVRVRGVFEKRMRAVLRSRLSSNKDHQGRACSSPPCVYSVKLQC

[4] = target: OR6K2 (Homo sapiens) (UniProt Q8NGY2)
Procedure, shortened: as §1

[5] = target: OR6K3 (Homo sapiens) (UniProt Q8NGY3)
Procedure, shortened: as §1

[6] = target: OR6K6 (Homo sapiens) (UniProt Q8NGW6)
Procedure, shortened: as §1

[7] = target: OR6M1 (Homo sapiens) (UniProt Q8NGM8)
Procedure, shortened: as §1

[8] = target: OR6J1 (Homo sapiens) (UniProt Q8NGC5); remark: listed apart in the source
Procedure, shortened: as §1
Target sequence in this assay (Q8NGC5 whole entry): as the sequence (Q8NGC5 whole entry S250P) above, with P250S counted along it

[9] = tested on: OR6K3
Procedure, shortened: as §1

[10] = tested on: OR6M1 R224C
Procedure, shortened: as §1

Measured: odorant receptor agonist call;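 also: active if original authors judged signal statistically different from baseline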

OR6K2 (Homo sapiens), sequence (Q8NGY2 whole entry): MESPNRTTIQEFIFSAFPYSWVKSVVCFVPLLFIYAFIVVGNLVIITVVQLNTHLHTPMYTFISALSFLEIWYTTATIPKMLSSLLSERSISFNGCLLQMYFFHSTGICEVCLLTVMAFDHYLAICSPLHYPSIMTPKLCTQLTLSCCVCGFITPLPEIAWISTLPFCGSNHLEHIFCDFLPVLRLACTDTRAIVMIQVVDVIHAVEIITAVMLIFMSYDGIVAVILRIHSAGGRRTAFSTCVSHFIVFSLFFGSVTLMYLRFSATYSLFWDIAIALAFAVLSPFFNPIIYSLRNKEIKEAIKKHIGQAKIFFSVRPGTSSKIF
OR6C76 (Homo sapiens), sequence (A6NM76 whole entry): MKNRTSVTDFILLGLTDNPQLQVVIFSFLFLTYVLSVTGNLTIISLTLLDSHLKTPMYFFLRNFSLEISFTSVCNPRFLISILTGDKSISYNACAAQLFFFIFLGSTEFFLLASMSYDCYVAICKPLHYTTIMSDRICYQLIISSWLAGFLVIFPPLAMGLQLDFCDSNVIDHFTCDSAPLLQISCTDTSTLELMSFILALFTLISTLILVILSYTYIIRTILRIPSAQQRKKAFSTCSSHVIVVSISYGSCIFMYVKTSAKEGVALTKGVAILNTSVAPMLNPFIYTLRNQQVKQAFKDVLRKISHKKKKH
OR6M1 (Homo sapiens), sequence (Q8NGM8 whole entry): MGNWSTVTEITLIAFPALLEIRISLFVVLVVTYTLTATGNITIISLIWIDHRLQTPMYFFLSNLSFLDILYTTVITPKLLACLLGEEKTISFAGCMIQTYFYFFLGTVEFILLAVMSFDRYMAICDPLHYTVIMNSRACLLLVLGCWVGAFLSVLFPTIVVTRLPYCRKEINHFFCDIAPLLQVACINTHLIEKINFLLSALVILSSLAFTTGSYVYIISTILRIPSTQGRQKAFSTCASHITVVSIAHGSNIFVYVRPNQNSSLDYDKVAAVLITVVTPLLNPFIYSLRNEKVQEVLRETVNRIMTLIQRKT
OR6F1 (Homo sapiens), sequence (Q8NGZ6 whole entry): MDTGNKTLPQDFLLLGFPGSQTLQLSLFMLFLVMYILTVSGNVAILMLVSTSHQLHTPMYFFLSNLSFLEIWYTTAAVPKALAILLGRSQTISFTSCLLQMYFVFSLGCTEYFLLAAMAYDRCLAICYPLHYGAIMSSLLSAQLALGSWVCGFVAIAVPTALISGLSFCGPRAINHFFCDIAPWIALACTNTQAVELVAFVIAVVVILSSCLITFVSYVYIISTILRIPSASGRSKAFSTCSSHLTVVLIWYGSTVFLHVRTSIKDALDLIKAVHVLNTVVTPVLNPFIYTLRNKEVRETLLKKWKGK
OR6K6 (Homo sapiens), sequence (Q8NGW6 whole entry): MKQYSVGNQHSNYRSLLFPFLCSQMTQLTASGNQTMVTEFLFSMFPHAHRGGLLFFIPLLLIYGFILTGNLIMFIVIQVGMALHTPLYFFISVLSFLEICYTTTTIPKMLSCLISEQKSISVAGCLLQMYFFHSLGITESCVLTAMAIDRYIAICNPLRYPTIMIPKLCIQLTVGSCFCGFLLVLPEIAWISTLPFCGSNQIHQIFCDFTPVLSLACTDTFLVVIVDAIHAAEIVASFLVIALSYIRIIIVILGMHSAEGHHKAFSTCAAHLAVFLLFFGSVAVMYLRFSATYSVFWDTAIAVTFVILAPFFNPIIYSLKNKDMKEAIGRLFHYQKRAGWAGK
OR6M1 R224C, sequence (as listed by the source, stated change not applied): as the sequence (Q8NGM8 whole entry) above, with R224C counted along it
OR6K3, sequence (as listed by the source): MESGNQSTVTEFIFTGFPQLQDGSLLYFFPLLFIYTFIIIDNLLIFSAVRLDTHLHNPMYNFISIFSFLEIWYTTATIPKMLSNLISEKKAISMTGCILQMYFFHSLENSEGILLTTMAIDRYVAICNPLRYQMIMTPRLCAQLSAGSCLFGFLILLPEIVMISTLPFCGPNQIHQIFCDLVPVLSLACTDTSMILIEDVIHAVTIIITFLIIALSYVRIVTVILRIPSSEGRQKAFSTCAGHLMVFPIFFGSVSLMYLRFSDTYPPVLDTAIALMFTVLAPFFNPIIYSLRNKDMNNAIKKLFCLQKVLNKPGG
OR6K3 (Homo sapiens), sequence (Q8NGY3 whole entry): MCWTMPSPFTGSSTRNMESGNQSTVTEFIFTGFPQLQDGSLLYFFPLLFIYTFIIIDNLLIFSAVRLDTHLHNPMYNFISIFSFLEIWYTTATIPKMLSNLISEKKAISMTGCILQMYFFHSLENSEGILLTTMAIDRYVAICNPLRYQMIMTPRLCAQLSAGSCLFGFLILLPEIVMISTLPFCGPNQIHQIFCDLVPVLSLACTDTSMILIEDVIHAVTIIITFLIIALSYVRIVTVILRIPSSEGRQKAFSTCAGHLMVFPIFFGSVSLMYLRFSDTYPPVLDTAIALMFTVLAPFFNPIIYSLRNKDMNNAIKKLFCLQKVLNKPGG

Cc1c([N+](=O)[O-])c(C)c([N+](=O)[O-])c(C(C)(C)C)c1[N+](=O)[O-]
inactive: [1] | [2] | [3] | [4] | [5] | [6] | [7]

C=CCOC(=O)Cc1ccccc1
inactive: [1] | [2] | [8] | [4] | [9] | [6] | [7] | [10]
